Results on ten compounds are retold here after PubChem BioAssay.

Calls of active or inactive are those of the source.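 The calls were made as follows, unless noted: active = inhibition of the reporter signal at or above 50%; inactive = inhibition below 50%.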

A short description of experiment [1]: inhibitors of TNFa-induced NFkB p65 translocation, primary screen, imaging, HUVEC, MLSMR starter and 10KST1 sets (AID 438;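 active = inhibition above 20% together with a positive visual image hit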;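 also: compound added about 3h40 before a 20 min TNFalpha stimulation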;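 as to inhibition: signal is the nuclear over cytoplasmic p65 intensity ratio per well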). The settings on record: HUVEC TNFa-induced p65 nuclear translocation; cell count: measured here: nuclei count (cytotoxicity indicator), at 2.08 µM; inhibition: at 2 µM, stronger effect = higher value, 0% TNFa-plus-vehicle, 100% no-TNFa wells.
The nature of experiment [2]: inhibitors of mutant huntingtin aggregation, primary screen, imaging, exon1htt(103Q)mCFP cells, high-content imaging (AID 483;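 active = visual image review flags a hit and inhibition of aggregation exceeds 20%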;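 also: compound exposure lasted 3 days before fixation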;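 as to nuclei count: percent of the per-plate median nuclei count of sample wells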). The settings on record: exon1htt(103Q)mCFP cell line, aggregate imaging, at 2 µM; inhibition of aggregation: stronger effect = higher value; nuclei count: measured here: cell count, toxicity.
The nature of experiment [3]: inhibitors of E-selectin induction by TNFa, primary screen, imaging, HUVEC, immunofluorescence, MLSMR starter and 10KST1 sets (AID 487;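 active = visually confirmed hit in the image check and inhibition above 20%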;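 as to inhibition: signal is fraction of cell area covered by stained E-selectin grains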;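 as to nuclei count: 100% = median nuclei count of all wells on the same plate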). Conditions: HUVEC TNFalpha-induced E-selectin immunofluorescence imaging, at 2 µM; inhibition: stronger effect = higher value; nuclei count: measured here: cell number, toxicity.
Experiment [4] addresses Voltage-gated potassium channel subunit beta-2 (Rattus norvegicus) (UniProt P62483). In words: KvBeta enzyme negative modulators, primary screen, biochemical, NADPH fluorescence (AID 622;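 active = fluorescence slope higher than the sample average by over 3 SD, cut at about -0.22 in these data, passing the limit was not always enough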;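 also: slope of raw intensity against log time taken from 70 to 1610 s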). The settings on record: recombinant KvBeta, 4-cyanobenzaldehyde reduction, at 10 µM, stronger effect = higher value.
Experiment [5] has the same target. Description: KvBeta positive modulators, primary screen, biochemical, NADPH fluorescence (AID 623;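 active = NADPH fluorescence slope more negative than the mean of all samples by about 3 SD, 99.7% confidence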;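 also: fluorescence intensity change per second fitted from 20 to 320 s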). The settings on record: Recombinant KvBeta, NADPH fluorescence decrease slope, 10 min; at 10 µM; stronger effect = lower value.
For experiment [6], the target named is Muscarinic acetylcholine receptor M4 (Homo sapiens) (UniProt P08173). Description: compounds altering M4/GIRK thallium flux, either direction, primary screen, M4 allosteric agonist project, cell-based, HEK293 M4/GIRK, BTC-AM (AID 625;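 active = fluorescence slope after compound addition differing from the mean of all tested samples at 99.7% confidence, mostly higher but some lower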;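 also: thallium influx through GIRK channels coupled to M4 in HEK293 cells with BTC-AM dye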). The settings on record: at 10 µM, actives lie on both sides. In short, it runs like this: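 Material – HEK293 cells with M4 receptor and GIRK channels · Buffer or medium – pH 7.3 thallium assay buffer · Doses – one dose, 10 µM final · Timing – cells overnight at 37 °C, BTC-AM loading 1 h, reads 2 min total · Measured by – kinetic fluorescence with BTC-AM dye · Controls – carbachol and DMSO controls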

A short description of experiment [7]: inhibitors of Sendai virus-induced IRF3 signaling, primary screen, TLR/RLR signaling modifier project, cell-based, Sendai virus stimulus, luciferase, 10K MLSCN set (AID 602276;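 active = inhibition at or above 50% at 10 µM; inactive = inhibition below 50%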;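 also: firefly luciferase from ISG56 promoter only with Renilla not read in this screen; 0% = Sendai virus plus DMSO and 100% = medium plus DMSO without virus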). Conditions: HEK293 RL24 IRF3 luciferase reporter, at 10 µM, stronger effect = higher value. On the technique in general: Reporter assays use an easily measured gene product as a stand-in for the process of interest.

Experiment [8] is described as follows: inhibitors of poly I:C-induced TLR3 signaling, primary screen, cell-based, poly I:C stimulus, luciferase, 10K MLSCN set (AID 602277). Conditions: HEK293-TLR3 RL24 IRF3 luciferase reporter, at 10 µM, stronger effect = higher value.

Chain of Muscarinic acetylcholine receptor M4 (Homo sapiens) (P08173 whole entry, looked up): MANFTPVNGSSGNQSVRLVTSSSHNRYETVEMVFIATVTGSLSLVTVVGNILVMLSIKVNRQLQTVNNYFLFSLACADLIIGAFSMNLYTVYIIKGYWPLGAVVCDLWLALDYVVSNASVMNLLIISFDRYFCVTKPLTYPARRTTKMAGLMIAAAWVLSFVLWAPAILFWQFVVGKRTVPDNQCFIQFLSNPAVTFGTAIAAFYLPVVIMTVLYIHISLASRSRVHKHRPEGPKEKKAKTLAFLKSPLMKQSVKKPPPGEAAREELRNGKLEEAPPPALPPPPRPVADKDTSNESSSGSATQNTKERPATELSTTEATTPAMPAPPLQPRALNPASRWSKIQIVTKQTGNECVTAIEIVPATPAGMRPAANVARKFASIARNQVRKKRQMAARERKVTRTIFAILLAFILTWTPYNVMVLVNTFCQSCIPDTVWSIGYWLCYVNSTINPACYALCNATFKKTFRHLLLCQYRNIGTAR
Chain of Voltage-gated potassium channel subunit beta-2 (Rattus norvegicus) (P62483 whole entry, looked up): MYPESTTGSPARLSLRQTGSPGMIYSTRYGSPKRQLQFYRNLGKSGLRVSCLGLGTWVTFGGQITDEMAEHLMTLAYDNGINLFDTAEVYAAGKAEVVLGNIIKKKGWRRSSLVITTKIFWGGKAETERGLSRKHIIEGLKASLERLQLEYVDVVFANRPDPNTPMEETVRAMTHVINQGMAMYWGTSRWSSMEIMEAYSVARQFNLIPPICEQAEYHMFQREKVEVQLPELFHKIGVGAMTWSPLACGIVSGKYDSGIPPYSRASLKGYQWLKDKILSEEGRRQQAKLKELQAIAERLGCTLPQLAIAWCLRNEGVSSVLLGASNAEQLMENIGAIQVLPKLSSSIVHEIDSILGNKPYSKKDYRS

`Nc1sccc1C(=O)c1ccccc1`: the cell count in experiment [1] amounted to 339. Further, the inhibition (usually the drop in the measured response relative to a control, in per cent) is -5.4% (inactive) in experiment [1], -45.7% (inactive) in experiment [3], -12.1% (inactive) in experiment [7] and -9.56% (inactive) in experiment [8]. Also, the inhibition of aggregation in experiment [2] is 5.8% (inactive). The nuclei count was determined as 110% in experiment [2] and 129% in experiment [3]. For the same compound, the values for the fluorescence slope in experiment [4] and in experiment [6] were -0.563 (inactive) and 0.00467 (inactive), respectively. Besides, the NADPH fluorescence slope in experiment [5] is 7.1e-06 (inactive).
Regarding `Cc1nc(SCC(=O)Nc2ccccc2C(F)(F)F)c2c(=O)n(C)c(=O)n(C)c2n1`, the cell count in experiment [1] came out at 414. The inhibition is -4.7% (inactive) in experiment [1], -111% (inactive) in experiment [3], 7.4% (inactive) in experiment [7] and 13.5% (inactive) in experiment [8]. Also, the inhibition of aggregation in experiment [2] was 1.1% (inactive). Moreover, the nuclei count in experiment [2] was found to be 120%; in experiment [3], 121%. The values for the fluorescence slope in experiment [4] and in experiment [6] were -0.447 (inactive) and 0.0097 (inactive), respectively. Moreover, in experiment [5], the NADPH fluorescence slope was 8.7e-05 (inactive).
Regarding `Cc1ccc(-c2nnnn2CS(=O)(=O)c2ccccc2)cc1`, the cell count in experiment [1] amounted to 433. Further, the inhibition was -11.8% (inactive) in experiment [1], -19.4% (inactive) in experiment [3], 16.3% (inactive) in experiment [7] and 10.5% (inactive) in experiment [8]. Further, in experiment [2], the inhibition of aggregation was -9.7% (inactive). The nuclei count in experiment [2] turned out to be 114%; in experiment [3], 122%. The fluorescence slope in experiment [4] is -0.598 (inactive); in experiment [6], 0.006 (inactive). In addition, the NADPH fluorescence slope in experiment [5] is -1.2e-05 (inactive).
Take `COc1ccc(C)cc1S(=O)(=O)N1CCN(Cc2ccccc2)CC1`: the cell count in experiment [1] was determined as 708. Moreover, the inhibition in experiment [1] is -7.1% (inactive); in experiment [3] it was -41.3% (inactive); in experiment [7], 21.4% (inactive); in experiment [8] it was 19.5% (inactive). Also, the inhibition of aggregation in experiment [2] was -4.2% (inactive). Moreover, the nuclei count in experiment [2] worked out at 98.5%; in experiment [3], 102%. The fluorescence slope in experiment [4] was -0.558 (inactive); in experiment [6], 0.00529 (inactive). For the same compound, in experiment [5], the NADPH fluorescence slope was -1.1e-05 (inactive).
Take `COC(=O)COc1ccc(C(=O)OC)cc1`: the cell count in experiment [1] is 384. Further, the inhibition in experiment [1] is 5% (inactive); in experiment [3] it was -33.2% (inactive); in experiment [7], 6.44% (inactive); in experiment [8], 10.8% (inactive). Also, the inhibition of aggregation in experiment [2] is 9.9% (inactive). The nuclei count in experiment [2] came out at 100%; in experiment [3], 102%. Also, the fluorescence slope in experiment [4] is -0.456 (inactive); in experiment [6], 0.00492 (inactive). Also, the NADPH fluorescence slope in experiment [5] is 1.1e-05 (inactive).
`CSc1nsc(SCC(=O)N2CCc3ccccc32)n1`: in experiment [1], the cell count was 296. Also, the inhibition in experiment [1] was -3.5% (inactive); in experiment [3], -98.3% (inactive); in experiment [7], 5.46% (inactive); in experiment [8], -2.99% (inactive). Also, the inhibition of aggregation in experiment [2] is 22.6% (inactive). Also, the nuclei count in experiment [2] is 83.6%; in experiment [3], 112%. The fluorescence slope in experiment [4] was -0.451 (inactive); in experiment [6] it was 0.005 (inactive). The NADPH fluorescence slope in experiment [5] was 1.5e-05 (inactive).
For `COC(=O)c1ccccc1NC(=O)c1noc2c1CCC2`, in experiment [1], the cell count was 251. The inhibition in experiment [1] is 0.3% (inactive); in experiment [3] it was -15.1% (inactive); in experiment [7], 13.1% (inactive); in experiment [8], 22.8% (inactive). In addition, the inhibition of aggregation in experiment [2] is 6.7% (inactive). Besides, the figures for the nuclei count in experiment [2] and in experiment [3] were 100% and 120%, respectively. The fluorescence slope in experiment [4] is -0.597 (inactive); in experiment [6], 0.0051 (inactive). Also, in experiment [5], the NADPH fluorescence slope is -2.5e-05 (inactive).
`CCOC(=O)c1[nH]c(C)c(C(=O)N(C)C)c1C`: the cell count in experiment [1] is 684. In addition, the inhibition in experiment [1] was -10.9% (inactive); in experiment [3], -68% (inactive); in experiment [7], -36.1% (inactive); in experiment [8], 99.3% (active). For the same compound, in experiment [2], the inhibition of aggregation is 14.5% (inactive). The nuclei count in experiment [2] came to 111%; in experiment [3], 106%. The figures for the fluorescence slope in experiment [4] and in experiment [6] were -0.465 (inactive) and 0.00674 (inactive), respectively. Besides, in experiment [5], the NADPH fluorescence slope is -1.4e-05 (inactive).
For the compound `Cc1ccc(Cn2ncc3c(NCCCN4CCOCC4)ncnc32)cc1`, the cell count in experiment [1] is 642. In addition, the inhibition in experiment [1] was -14.6% (inactive); in experiment [3], -8.1% (inactive); in experiment [7] it was 22.3% (inactive); in experiment [8] it was 11.4% (inactive). Moreover, the inhibition of aggregation in experiment [2] is 13.9% (inactive). For the same compound, the figures for the nuclei count in experiment [2] and in experiment [3] were 84.8% and 98.3%, respectively. Also, the fluorescence slope in experiment [4] was -0.568 (inactive); in experiment [6], 0.00555 (inactive). Also, the NADPH fluorescence slope in experiment [5] is -1.3e-05 (inactive).
`Cc1nn(Cc2ccccc2Cl)c(C)c1NC(=O)C1C2CCC(O2)C1C(=O)O` (stereo not given): the cell count in experiment [1] turned out to be 625. Besides, the inhibition was 7.7% (inactive) in experiment [1], 16.3% (inactive) in experiment [3], -10.5% (inactive) in experiment [7] and -23.8% (inactive) in experiment [8]. For the same compound, in experiment [2], the inhibition of aggregation was 0.3% (inactive). The nuclei count came out at 101% in experiment [2] and 96.3% in experiment [3]. Moreover, the fluorescence slope in experiment [4] is -0.494 (inactive); in experiment [6], 0.00475 (inactive). In experiment [5], the NADPH fluorescence slope is -3.1e-05 (inactive).
